Results reported in ChEMBL document CHEMBL4513216, “Probing the Open Global Health Chemical Diversity Library for Multistage-Active Starting Points for Next-Generation Antimalarials” (ACS Infect Dis, 2020).

test: Toxicity liver stage against HepG2, at 10uM; type: cell-based; set-up: test concentration 10 uM, cell line HepG2-A16-CD81EGFP; details: human, HepG2-A16-CD81EGFP cells; read-out: INHIBITION
Outline: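 Uninfected HepG2-A16-CD81EGFP cells, 3 × 10^3 per well, 1536-well, plated on prespotted compound at 10 μM final, parasite-free screening media added to match infected plates; puromycin 10 μM positive, DMSO 0.5% negative; run in parallel with 48 h PbLuc assay at 37 °C, 5% CO2; viability by CellTiter-Glo luminescence, normalized to controls.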

Row | Structure (SMILES) | cytotoxicity at 10 µM [%]
1 | CC(C)(C)OC(=O)NC(C)(C)c1noc(Cn2ccnc2)n1 | 8.73
2 | O=C(CSC1=NS(=O)(=O)c2cc(F)ccc2N1)c1ccccc1 | -10.7
3 | Oc1ccccc1CN1CCCCCC1c1cccs1 (stereo not drawn) | -3.2
4 | Nc1c(N2CCCCC2)ncnc1N1CCOCC1 | 3.66
5 | Cc1nn(-c2ccc(C(=O)O)cc2)c2c1C(CC(C)C)SCC(=O)N2 (stereo not drawn) | -2.43
6 | COCCNC(=O)Cn1cc(OCc2ccccc2F)c(=O)cc1CO | -173
7 | Cc1nc(C)c(C(=O)Nc2cc(N3CCC(C)CC3)ncn2)s1 | -8.11
8 | CN(C)C(=O)NCc1ncn2c1CN(S(C)(=O)=O)CCC2 | 11
9 | O=C(c1nc2c(s1)CCCN2CC1CC1)N1CCCC1 | 15.2
10 | CC(=O)c1nn(-c2ccccc2)c(C)c1C(C)=O | 2.27
11 | Cc1cccc2c1cnn2CCC(=O)NCC(=O)N(C)C | 7.03
12 | CCc1c(C)nc2cc(-c3nccn3C)nn2c1N1CCCC(CO)C1 (stereo not drawn) | 3.06
13 | COc1ccccc1OCc1nc(C(C)C)no1 | 14
14 | CCCC(C)CS(=O)(=O)NCCc1csc(N2CCCC2)n1 (stereo not drawn) | 7.47
15 | CCN1CCCCC1C(=O)N1CCC(OC2CCCC2)CC1 (stereo not drawn) | -20.6
16 | Cc1nnc(CSc2n[nH]c(-c3ccccn3)n2)o1 | 5.81
17 | Cn1cc(NS(=O)(=O)CC2CCCCO2)cn1 (stereo not drawn) | -5.41
18 | CC(C)(C)OCCN1CCCC1c1nc(Cc2ccc(F)cc2)no1 (stereo not drawn) | -7.1
19 | O=C(c1ccoc1)N1CCC(NCc2cccnc2)CC1 | 8.21
20 | CC(CCc1ccccc1F)C(=O)NS(=O)(=O)CC1CC1 (stereo not drawn) | -5.36
21 | CCC(C)NC(=O)CN1CCC2(CC1)OCCO2 (stereo not drawn) | -4.92

Row | Structure (SMILES) | cytotoxicity at 10 µM [%]
22 | CC(C)NC(=O)CCNC(=O)c1cnc(Cc2ccc(F)cc2)s1 | 2.87
23 | CCN(C(=O)CSc1ccc(C(F)(F)F)cn1)C1CC1 | 7.77
24 | CN(C)CCN(Cc1ccc(Cl)cc1)C(=O)c1ccncc1 | 7.99
25 | COc1cc(NC(=O)c2ccc(Cl)cc2F)c(C(=O)N(C)C)cc1OC | -18.9
26 | CC(CN1CCCC1=O)NC(=O)c1cc(-c2cccc(Cl)c2)no1 (stereo not drawn) | 5.75
27 | COC(=O)c1ccc(S(=O)(=O)N(C)CC(N)=O)c(Cl)c1 | -1.65
28 | CC(C)(C)c1nc(CN(CCC2CCCCC2)CC(N)=O)no1 | -3.08
29 | Cc1nc(C2CCCCC2)sc1C(=O)O | 15
30 | CC(CCS(C)(=O)=O)NC(=O)NCc1ccc2c(c1)CCC2 (stereo not drawn) | -143
31 | CC1CCC(O)(CN2CCN(CCNC(=O)C3CCC3)CC2)CC1 (stereo not drawn) | -0.118
32 | Cc1cc(C)n(C2CN(c3ncnc4[nH]ccc34)C2)n1 | 6.59
33 | O=C(C1CCCN1S(=O)(=O)C1CCCC1)N1CCSCC1 (stereo not drawn) | 4.71
34 | Cc1nccn1-c1ccc(CNC(=O)c2ccc[nH]2)cn1 | -14.2
35 | CC(C)NC(=O)CCCn1cnc2ccccc2c1=O | 15.2
36 | COc1cccc(C2CN(CCc3ccncc3)CCO2)c1 (stereo not drawn) | -10.1
37 | Cc1noc(COCC(=O)Nc2ccc(Br)c(C)n2)n1 | 6.19
38 | Cc1ccccc1NS(=O)(=O)c1ccc(C(=O)O)cc1F | 7.94
39 | COc1cc(N2CCC3(CC2)OCC(=O)NC3C)ncn1 (stereo not drawn) | 1.95
40 | CCOC1COC2(CCN(c3ncc(C)cn3)CC2)C1 (stereo not drawn) | 7.21
41 | O=C(c1ccncc1)N1C[C@@H](OCc2cccnc2)[C@H]2OCCC[C@H]21 | 0.866
42 | Cn1cnc(-c2cc(C(=O)N3CCOCC3)c3ccccn23)c1 | 4.79

Row | Structure (SMILES) | cytotoxicity at 10 µM [%]
43 | Cc1cc(C(=O)N2CCCCC2c2nc3cc(F)ccc3[nH]2)nn1C (stereo not drawn) | 4.42
44 | Cc1ccc(-c2ccnc(NC(C)c3n[nH]c(=O)[nH]3)n2)c(C)n1 (stereo not drawn) | 1.33
45 | Cc1nc2c(c(NC3CC3)n1)CCN(C(=O)CCc1cccnc1)CC2 | -9.1
46 | O=C(NCC(F)F)c1ccc(S(=O)(=O)NCCc2c[nH]cn2)cc1 | -1.99
47 | CCS(=O)(=O)c1ncc(CN(C)Cc2cccc(OC)c2)n1CCOC | -0.636
48 | C[C@H](NC(=O)c1cccc(CCC(C)(C)O)c1)C(N)=O | -0.511
49 | Cc1cc(C(=O)N2CC[C@H](N3CCOCC3)[C@H](CCCO)C2)c(C)n1C | -138
50 | Cc1ccc(NC(=O)CN[C@H](C(N)=O)C(C)C)cc1F | 11
51 | CNC(=O)[C@@H]1C[C@@H](NC(=O)CCCc2cccs2)CN1C1CCOCC1 | -0.828
52 | Cc1ccccc1N1CCN(C(=O)c2cscn2)C(C)C1 (stereo not drawn) | 0.403
53 | O=C(c1sccc1Cl)N1CCC(Cn2cc(CO)nn2)CC1 | -7.12
54 | O=c1[nH]c(-c2ccc(Cl)cc2)nc2c1CCNC2 | 4.42
55 | O=C(COc1cccc(F)c1)N1C[C@H](CO)C[C@H](CN2CCCC2)C1 | 1.76
56 | Cc1cc(C(F)(F)F)cc(N2CCC3(CCC(=O)N(CCO)C3)CC2)n1 | 8.09
57 | CC(C)[C@]1(O)CN(C(=O)COCC(N)=O)C[C@H]1C | 7.37
58 | Cn1ccc2c(-c3nccc(N)n3)ccnc21 | -16
59 | CC1CN(Cc2nc(Cc3ccccc3F)no2)CCN1C (stereo not drawn) | -7.44
60 | Cn1cc(C(=O)N2CCCC(C(=O)CCc3ccccc3)C2)cn1 (stereo not drawn) | -5.16
61 | NC(=O)c1ccc(C2CCCN2C(=O)CCc2nc3ccccc3s2)s1 (stereo not drawn) | -8.8
62 | Cc1nn(C)c2nc(NC3CCNCC3)sc12 | -10.4
63 | Cc1cc(CN2CCC(CNC(=O)CN3CCCCCC3)C2)[nH]n1 (stereo not drawn) | -131

Row | Structure (SMILES) | cytotoxicity at 10 µM [%]
64 | COc1cccc2c1OCC(C(=O)N1CCC(NS(C)(=O)=O)CC1)C2 (stereo not drawn) | 1.49
65 | Cc1n[nH]c(C)c1CCC(=O)N1CCc2c(nc[nH]c2=O)C1 | -5
66 | CCCN(C)S(=O)(=O)N1CCCC1c1ccco1 (stereo not drawn) | -8.72
67 | CCOc1ccc(C(=O)N2CCCC(n3nc(C)nc3C)C2)cc1 (stereo not drawn) | -4.34
68 | COc1cc(C(=O)Nc2cn[nH]c2)ccc1C | -7.33
69 | CC(OCC1CC1)C(=O)N1CCCN(c2ncccc2C#N)CC1 (stereo not drawn) | -11.6
70 | CN(CCC#N)C(=O)CN1CCCC1c1ccsc1 (stereo not drawn) | -5.26
71 | CCc1n[nH]c(C2CN(C(=O)c3ncoc3C(C)C)CCO2)n1 (stereo not drawn) | -9.8
72 | Cc1nc(CN2CCC(N(C)Cc3noc(C4CC4)n3)C2)oc1C (stereo not drawn) | -11.1
73 | CN(C)c1ccnc(C2CCCN2)n1 (stereo not drawn) | 1.76
74 | CC1(C)CC(N(Cc2ccccc2)Cc2ncc[nH]2)CC(C)(C)N1 | 0.385
75 | O=C(NC1CC1)[C@H]1CC[C@@H]2[C@@H](CCN2CCOCc2ccccc2)O1 | -115
76 | COCC(=O)N1CCC2(CCN(Cc3ccc(C)cc3)CC2)CC1 | 6.68
77 | COCCN1C(=O)CC[C@@H]2[C@@H]1CCN2Cc1c(C)noc1C | 6.57
78 | CNC(=O)[C@H]1C[C@H]2OCC[C@H]2N(CC2CCOCC2)C1 | 6.46
79 | COc1cc(N2CCC3(CCCN(C(=O)c4cnccn4)C3)C2)ncn1 (stereo not drawn) | -2.48
80 | CCOC[C@]12COC[C@H]1CN(Cc1ccc(F)c(F)c1)C2 | -107
81 | COCCN1CCO[C@@H]2CN(C(=O)Cc3cccc(F)c3)CC[C@@H]2C1 | 5.95
82 | COc1ccc(C2Nc3ccccc3N=C3CNC(=O)C32)cc1OC (stereo not drawn) | 5.56
83 | CC(C)CCN1C[C@@H]2C[C@H](C(=O)N3CCCC3)[C@H](C1)O2 | 4.82
